# Screening results deposited in PubChem BioAssay by Broad Institute.
# T cruzi growth-1: inhibitors of T. cruzi proliferation; T. cruzi beta-gal in NIH3T3, GalScreen luminescence, 90 h; inhibition, % at 8.34 µM; 5.9% of 77,000 active;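 active = mean inhibition above about 93%, with at least 55% of replicates each passing it, limit read from the data, passing the limit was not always enough; inconclusive = only one of those two conditions holds; inactive = neither condition holds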
# KDM4C inh: blocks human GASC-1 (KDM4C) demethylase activity | inhibition, % at 12.5 µM | GST-KDM4C 2-372, H3K9me3 peptide, LANCE TR-FRET | Q9H3R0 | 0.15% of 96,000 active;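 active = mean replicate inhibition above about 25%, with at least 55% of replicates also reaching it, limit read from the data, passing the limit was not always enough; inconclusive = only one of those two conditions met; inactive = neither condition met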
#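 Material: GST-tagged GASC-1 (JMJD2C) catalytic fragment, aa 2-372 / Quantity: enzyme final amount 10 nM / Medium: HEPES buffer, pH 7.5, plus ascorbate / Doses: one test concentration per compound / Incubation: 30 min reaction, 60 min detection, RT / Measured by: LANCE TR-FRET / Read-out: inhibition from TR-FRET ratio decrease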
# Pf Dd2 inh: P. falciparum Dd2 growth inhibition | SYBR Green, 72 h; stronger effect = lower value | activity change, % at 10 µM | 2.3% of 94,000 active | AID 1159554; in the data active = activity change below about -80%; inconclusive = no clear call, values can overlap the other calls
# IDH1 mut inh: inhibitors of human IDH1 R132H | O75874 | IDH1 R132H reductase, diaphorase/resazurin fluorescence, 60 min | inhibition, % at 10 µM | 0.18% of 70,000 active | AID 624101; in the data active = inhibition above about 34%; inconclusive = no clear call, values can overlap the other calls; inactive = below about 11%;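 note: 0% = DMSO and 100% = no enzyme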
# Target sequence (O75874 whole entry R132H): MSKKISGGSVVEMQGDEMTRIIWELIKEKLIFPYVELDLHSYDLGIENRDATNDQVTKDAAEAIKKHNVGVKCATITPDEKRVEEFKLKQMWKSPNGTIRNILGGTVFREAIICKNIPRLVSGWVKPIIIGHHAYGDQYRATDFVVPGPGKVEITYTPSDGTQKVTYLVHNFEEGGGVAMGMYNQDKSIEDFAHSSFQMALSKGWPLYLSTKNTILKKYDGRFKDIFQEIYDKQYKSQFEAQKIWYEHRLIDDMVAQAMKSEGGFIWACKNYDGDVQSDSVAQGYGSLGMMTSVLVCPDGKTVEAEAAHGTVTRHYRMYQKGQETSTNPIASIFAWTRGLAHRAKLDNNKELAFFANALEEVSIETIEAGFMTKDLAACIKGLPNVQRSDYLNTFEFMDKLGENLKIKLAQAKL
# T cruzi growth-2: Trypanosoma cruzi proliferation inhibition; shares compounds with T cruzi growth-1; inhibition, % at 8.35 µM; T. cruzi beta-gal in NIH3T3, GalScreen luminescence, 90 h; 72% of 5,600 active;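 active = mean replicate inhibition above about 95% and at least 55% of replicates individually reaching it, limit read from the data; inconclusive = only one of the two criteria is met; inactive = neither criterion is met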
# T cruzi growth-3: inhibitors of T. cruzi proliferation | shares compounds with T cruzi growth-1 | 21% of 5,600 active | T. cruzi beta-gal in NIH3T3, GalScreen luminescence, 90 h | inhibition, % at 2.09 µM | AID 651740;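 active = mean inhibition above about 95%, with at least 55% of replicates also reaching it, limit read from the data; inconclusive = meets just one of the two conditions; inactive = meets neither condition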;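 note: plate controls were neutral control median for no effect and positive control median for full effect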
# 3T3 cytotox: NIH/3T3 (mouse) viability loss | shares compounds with T cruzi growth-1 | NIH/3T3 viability, CellTiter-Glo ATP luminescence, 90 h | cytotoxicity (signal decrease), % at 8.35 µM | 14% of 5,600 active;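 active = mean signal decrease across replicates above about 35% based on untreated-well scatter, with enough replicates individually passing, limit read from the data; inconclusive = no rule stated though some were filed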;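 note: 0% = median of neutral control wells and 100% = median of positive control wells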
# NIH3T3 tox 2: NIH/3T3 (mouse) viability loss; 56% of 5,600 active; NIH/3T3 viability, CellTiter-Glo ATP luminescence, 90 h; AID 651744; shares compounds with T cruzi growth-1; inhibition, % at 24.9 µM;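 active = mean loss of cell viability signal at or above a set limit, and enough replicates individually reaching it; inconclusive = meets only the mean limit or only the replicate share; inactive = meets neither condition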;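 note: 0% = median of neutral control wells and 100% = median of positive control wells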
# * hit, by the source's call; u = inconclusive; x = no result given. An excerpt weighted towards active compounds, which were near 5.8% of everything screened.
SMILES,T cruzi growth-1,KDM4C inh,Pf Dd2 inh,IDH1 mut inh,T cruzi growth-2,T cruzi growth-3,3T3 cytotox,NIH3T3 tox 2
C[C@H]1CN([C@@H](C)CO)S(=O)(=O)c2ccc(C#CC3CCCC3)cc2O[C@@H]1CN(C)C,100*,0,-69,-1,105*,53,-4,104*
CC(C)CC#Cc1ccc2c(c1)O[C@@H](CN(C)Cc1ccncc1)[C@@H](C)CN([C@H](C)CO)S2(=O)=O,130*,-1,-56,0,100*,91,1,104*
O=S(=O)(Cc1ccccc1)N1CCCCN2[C@H](CO)[C@@H](c3ccc(-c4ccc(F)cc4)cc3)[C@H]2C1,u,0,8,x,103*,66,35*,105*
COc1ccc(NC(=O)Nc2ccc3c(c2)C(=O)N([C@H](C)CO)C[C@@H](C)[C@H](CN(C)S(=O)(=O)c2ccc(OC)cc2)OCCCC[C@@H](C)O3)cc1,105*,1,-73,1,109*,49,-27,-17
Cc1ccc(S(=O)(=O)Nc2ccc3c(c2)C(=O)N([C@H](C)CO)C[C@H](C)[C@H](CN(C)CC2CCCCC2)OCCCC[C@H](C)O3)cc1,u,4,-58,0,100*,94,8,102*
C[C@@H]1CN([C@H](C)CO)C(=O)c2cccc(NC(=O)c3ccc(-c4nccs4)cc3)c2O[C@H]1CN(C)C(=O)Nc1ccc(C(F)(F)F)cc1,115*,u,-11,x,100*,72,28,72*
C[C@H]1CN([C@@H](C)CO)S(=O)(=O)c2ccc(/C=C/c3ccccc3)cc2O[C@@H]1CN(C)C(=O)NC1CCCC1,99*,-2,-27,x,u,56,-1,96*
C[C@@H]1CN([C@H](C)CO)S(=O)(=O)c2ccc(/C=C/c3ccccc3)cc2O[C@H]1CN(C)C(=O)Nc1cccc(F)c1,123*,-2,-61,0,96*,99*,73*,102*
C/C=C/c1ccc2c(c1)O[C@@H](CN(C)Cc1ccccc1F)[C@H](C)CN([C@H](C)CO)S2(=O)=O,114*,2,-5,2,98*,62,51*,102*
COc1ccc(NC(=O)N(C)C[C@@H]2Oc3ccc(NS(C)(=O)=O)cc3CC(=O)N([C@H](C)CO)C[C@@H]2C)cc1,36,1,13,x,x,x,x,x
CO[C@@H](CN(C)C(=O)Nc1ccc(C(F)(F)F)cc1)[C@@H](C)CN(Cc1ccccc1Cl)[C@@H](C)CO,72,0,-51,-1,x,x,x,x
O=S(=O)(c1ccc(-c2ccon2)s1)N(Cc1ccccn1)Cc1ccccn1,x,x,x,-4,x,x,x,x
C[C@@H]1CN([C@@H](C)CO)S(=O)(=O)c2ccc(C3=CCCCC3)cc2O[C@@H]1CN(C)C(=O)c1ccc(F)cc1,114*,-1,0,-3,107*,94,23,98*
C[C@H](CO)N1C[C@H](C)[C@H](CN(C)Cc2ccccc2)Oc2c(NC(=O)c3nc4ccccc4s3)cccc2C1=O,99*,-1,-25,0,103*,47,-4,u
C[C@@H]1CN([C@@H](C)CO)C(=O)c2cccc(NS(=O)(=O)c3ccc(Cl)cc3)c2O[C@@H]1CN(C)Cc1ccc(Oc2ccccc2)cc1,96,-2,-67,2,x,x,x,x
CO[C@H]1CN(C)C(=O)c2ccc(NC(=O)Nc3ccc(Cl)cc3)cc2OC[C@@H](C)NC[C@H]1C,-29,0,x,0,x,x,x,x
CCCNC(=O)C[C@H]1CC[C@H]2[C@@H](COc3ccc(NC(=O)c4ccno4)cc3C(=O)N2C)O1,-11,-1,-9,x,x,x,x,x
CCCN1C[C@@H](C)[C@@H](OC)CN(C)C(=O)c2ccc(NC(=O)Nc3c(C)noc3C)cc2OC[C@@H]1C,-35,1,-4,-1,x,x,x,x
